Assays:
Glycine max [1] = test: Inhibition of soybean 15-LOX at 33 ug/ml
Summary of the method: (§1)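 15-Lipoxygenase inhibition assay run with arachidonic acid (40 μM) as the substrate, at the single test concentration given in each line.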

Glycine max [2] = test: Inhibition of soybean 15-LOX at 0.36 uM; summary of the method: as §1

`Oc1ccccc1O` was tested, and the inhibition (Glycine max [1]) was 33% and the inhibition (Glycine max [2]) was 37%.
